# Experiments:
# [1] = Inhibition of the positive chronotropic response (H2-antagonism) of guinea pig right atrium relative to cimetidine.; format: functional, Cavia porcellus, Cardiac atrium
# [2] = biological target: Histamine H2 receptor (Cavia porcellus) (UniProt P47747); experiment: Histamine H2 receptor antagonistic activity at a concentration of 0.3 and 1 uM on the isolated guinea pig right atrium.; format: functional, tissue-based; settings: Cardiac atrium
# [3] = biological target: Histamine H2 receptor (Cavia porcellus) (UniProt P47747); experiment: Histamine H2 receptor antagonism at a concentration of 1 umolar on the isolated guinea pig right atrium.; format: functional, tissue-based; settings: Cardiac atrium
# [4] = biological target: Histamine H1 receptor (Cavia porcellus, UniProt P31389); experiment: Histamine H1 receptor antagonistic activity on the isolated guinea pig ileum determined by Schild plot.; format: functional, tissue-based; settings: read-out: pA2 (converted)
# Sequence of Histamine H1 receptor (P31389 whole entry): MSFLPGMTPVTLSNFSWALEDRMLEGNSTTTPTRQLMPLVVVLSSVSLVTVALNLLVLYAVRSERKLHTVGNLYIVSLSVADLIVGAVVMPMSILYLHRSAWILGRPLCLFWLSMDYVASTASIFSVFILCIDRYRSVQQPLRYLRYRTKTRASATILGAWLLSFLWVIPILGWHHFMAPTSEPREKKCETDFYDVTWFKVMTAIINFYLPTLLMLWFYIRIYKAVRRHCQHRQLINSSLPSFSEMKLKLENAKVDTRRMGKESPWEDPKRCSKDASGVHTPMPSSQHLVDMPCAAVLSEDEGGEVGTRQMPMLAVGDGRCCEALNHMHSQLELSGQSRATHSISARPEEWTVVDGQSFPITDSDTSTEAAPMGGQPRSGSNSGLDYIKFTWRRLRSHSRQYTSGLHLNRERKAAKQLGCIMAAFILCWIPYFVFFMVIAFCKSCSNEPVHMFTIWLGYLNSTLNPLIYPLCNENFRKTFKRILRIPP
# In short: (§1)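 Whole proximal guinea pig ileum segments in Tyrode's solution gassed with 95% O2/5% CO2, isotonic recording at 10 mN load. Cumulative histamine (0.01-3 μM) curves. Antagonist applied 10 min before the curve. pK_B from concentration ratio, or pA2 by Schild plot.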
# [5] = biological target: T1, Histamine H2 receptor (Cavia porcellus, UniProt P47747); experiment: Inhibition of [125I]APT binding to H2 receptors in guinea pig cerebral membranes.; format: cell membranes
# T1 sequence (P47747 whole entry): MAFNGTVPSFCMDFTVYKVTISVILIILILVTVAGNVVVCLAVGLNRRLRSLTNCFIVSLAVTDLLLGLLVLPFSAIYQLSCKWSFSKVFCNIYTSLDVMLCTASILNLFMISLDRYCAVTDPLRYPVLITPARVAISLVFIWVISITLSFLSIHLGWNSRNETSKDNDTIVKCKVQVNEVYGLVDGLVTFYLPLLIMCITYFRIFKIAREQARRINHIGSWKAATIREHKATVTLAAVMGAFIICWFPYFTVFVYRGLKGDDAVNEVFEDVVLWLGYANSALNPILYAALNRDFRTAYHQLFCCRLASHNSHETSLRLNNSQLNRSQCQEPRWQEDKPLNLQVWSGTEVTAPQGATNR
# In short: (§2)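 Striatal membranes from male Hartley guinea pigs (200-300 g) in 50 mM sodium/potassium phosphate, pH 7.5, with 0.1% gelatin. Stopped with cold buffer containing 0.1% BSA, then filtered on polyethylenimine-treated glass-fiber filters and γ-counted. Azido compounds handled under dim light.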
# [6] = biological target: Histamine H2 receptor (Cavia porcellus) (UniProt P47747); experiment: Inhibition of the positive chronotropic response (histamine H2 receptor antagonism) of guinea pig right atrium relative to cimetidine.; format: functional, tissue-based; settings: Cardiac atrium
# [7] = biological target: T1, Histamine H2 receptor; experiment: Inhibition of [125I]APT binding to histamine H2 receptor in guinea pig cerebral membranes.; format: cell membranes
# In short: as §2, with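 “gelatin. Membranes incubated with 125I-APT 120 min at 25 °C, in triplicate.” for “gelatin.”, “γ-counted. […]” for “γ-counted.”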
# [8] = biological target: T1, Histamine H2 receptor; experiment: Histamine H2 receptor antagonistic activity on the isolated guinea pig right atrium.; settings: read-out: pA2 (converted)
# [9] = biological target: Histamine H2 receptor (Cavia porcellus) (UniProt P47747); experiment: Histamine H2 receptor antagonistic activity at a concentration of 0.3 uM on the isolated guinea pig right atrium; format: functional, tissue-based; settings: Cardiac atrium
# [10] = biological target: Histamine H2 receptor (Cavia porcellus) (UniProt P47747); experiment: Histamine H2 receptor antagonistic activity at a concentration of 0.3 and 0.1 uM on the isolated guinea pig right atrium.; format: functional, tissue-based; settings: Cardiac atrium
# [11] = biological target: Histamine H2 receptor (Cavia porcellus) (UniProt P47747); experiment: Potency to inhibit the positive chronotropic response (H2-antagonism) of guinea pig right atrium relative to cimetidine.; format: functional, tissue-based; settings: Cardiac atrium
# [12] = biological target: Muscarinic acetylcholine receptor M3 (Cavia porcellus) (UniProt Q8VH26)
# Sequence of Muscarinic acetylcholine receptor M3 (Cavia porcellus) (Q8VH26 1-587): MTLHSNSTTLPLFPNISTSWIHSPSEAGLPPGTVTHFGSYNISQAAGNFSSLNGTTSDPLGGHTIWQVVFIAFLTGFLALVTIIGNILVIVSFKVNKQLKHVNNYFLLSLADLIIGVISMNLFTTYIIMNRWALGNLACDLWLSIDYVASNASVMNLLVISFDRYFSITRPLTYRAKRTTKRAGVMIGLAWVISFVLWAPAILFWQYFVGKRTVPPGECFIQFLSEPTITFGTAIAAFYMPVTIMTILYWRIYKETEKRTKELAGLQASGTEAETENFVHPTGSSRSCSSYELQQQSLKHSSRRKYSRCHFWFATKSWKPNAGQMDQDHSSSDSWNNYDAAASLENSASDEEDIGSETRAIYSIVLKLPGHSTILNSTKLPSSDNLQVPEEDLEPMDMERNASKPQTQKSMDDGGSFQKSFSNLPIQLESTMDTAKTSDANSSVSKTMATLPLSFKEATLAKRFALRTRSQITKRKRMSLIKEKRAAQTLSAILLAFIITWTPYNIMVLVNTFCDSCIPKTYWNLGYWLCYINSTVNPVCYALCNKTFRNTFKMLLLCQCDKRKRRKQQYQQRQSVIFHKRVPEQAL
# [13] = biological target: Histamine H1 receptor (Cavia porcellus) (UniProt P31389)
# Sequence of Histamine H1 receptor (Cavia porcellus) (P31389 whole entry): as the sequence (P31389 whole entry) above
# [14] = biological target: Serotonin 2 (5-HT2) receptor (Rattus norvegicus) (UniProt P30994+P08909+P14842); experiment: 5-hydroxytryptamine 2 receptor antagonistic activity at concentrations of3,10 and 30 uM on the rat tail artery.; format: functional, tissue-based
# Sequence of Serotonin 2 (5-HT2) receptor (Rattus norvegicus) (P08909 whole entry, looked up): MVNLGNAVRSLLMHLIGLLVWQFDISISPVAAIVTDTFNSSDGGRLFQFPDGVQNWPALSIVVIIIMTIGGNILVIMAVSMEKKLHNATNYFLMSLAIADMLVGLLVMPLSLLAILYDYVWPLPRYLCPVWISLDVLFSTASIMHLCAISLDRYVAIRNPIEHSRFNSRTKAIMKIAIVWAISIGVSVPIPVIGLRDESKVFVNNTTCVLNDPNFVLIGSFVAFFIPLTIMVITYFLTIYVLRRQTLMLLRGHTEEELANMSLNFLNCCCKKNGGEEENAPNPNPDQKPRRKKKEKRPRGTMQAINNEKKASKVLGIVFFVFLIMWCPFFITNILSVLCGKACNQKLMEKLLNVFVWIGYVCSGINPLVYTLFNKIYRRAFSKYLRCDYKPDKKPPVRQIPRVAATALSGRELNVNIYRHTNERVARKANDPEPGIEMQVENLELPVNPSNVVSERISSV
# Sequence of Serotonin 2 (5-HT2) receptor (Rattus norvegicus) (P14842 whole entry, looked up): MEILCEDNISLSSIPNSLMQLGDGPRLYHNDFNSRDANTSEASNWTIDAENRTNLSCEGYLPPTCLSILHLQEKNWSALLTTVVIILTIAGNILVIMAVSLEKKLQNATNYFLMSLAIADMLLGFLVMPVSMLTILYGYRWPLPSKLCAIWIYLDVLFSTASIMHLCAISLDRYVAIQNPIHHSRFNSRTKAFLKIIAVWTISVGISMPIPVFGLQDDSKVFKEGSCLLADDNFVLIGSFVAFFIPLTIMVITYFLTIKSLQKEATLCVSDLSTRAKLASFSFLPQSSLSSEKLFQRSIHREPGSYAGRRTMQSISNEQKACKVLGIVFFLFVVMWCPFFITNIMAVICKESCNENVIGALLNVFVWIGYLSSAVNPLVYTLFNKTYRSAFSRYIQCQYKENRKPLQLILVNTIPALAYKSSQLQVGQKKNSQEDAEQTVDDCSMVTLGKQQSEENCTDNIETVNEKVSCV
# Sequence of Serotonin 2 (5-HT2) receptor (Rattus norvegicus) (P30994 whole entry, looked up): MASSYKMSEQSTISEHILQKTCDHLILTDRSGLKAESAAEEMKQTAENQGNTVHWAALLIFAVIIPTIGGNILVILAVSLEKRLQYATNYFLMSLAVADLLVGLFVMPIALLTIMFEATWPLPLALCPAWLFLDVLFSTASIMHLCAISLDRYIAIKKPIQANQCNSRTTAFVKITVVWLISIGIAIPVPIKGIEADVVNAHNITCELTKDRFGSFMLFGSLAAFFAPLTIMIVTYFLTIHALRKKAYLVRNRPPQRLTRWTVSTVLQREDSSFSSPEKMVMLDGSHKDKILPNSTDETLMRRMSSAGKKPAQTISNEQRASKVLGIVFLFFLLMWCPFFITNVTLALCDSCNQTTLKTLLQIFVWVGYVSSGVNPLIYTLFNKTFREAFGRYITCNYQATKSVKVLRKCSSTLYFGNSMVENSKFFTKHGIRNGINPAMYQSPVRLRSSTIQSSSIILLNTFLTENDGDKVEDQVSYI
# In short: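 Endothelium-denuded ventral tail artery segments from male Wistar rats (280-350 g), resting force 5 mN, 120 min equilibration with one 1 μM 5-HT priming. Two to three cumulative 5-HT (0.01-10 μM) curves per preparation.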
# [15] = biological target: Adrenergic receptor alpha-1 (Rattus norvegicus) (UniProt P15823+P23944+P43140); experiment: Alpha-1 adrenergic receptor antagonistic activity at concentrations of 3,10,30and 100 uM on the rat aorta.; format: functional
# In short: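 Endothelium-denuded thoracic aortic rings from the same rats, mounted isometrically, resting force 20 mN. Equilibration 140 min with two primings of 0.1 μM (R)-phenylephrine. Cumulative (R)-phenylephrine (0.003-10 μM) curves recorded with 1 μM (±)-propranolol present.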
# [16] = biological target: Beta-1 adrenergic receptor (Cavia porcellus) (UniProt B0FL73); experiment: Beta-1 Adrenergic receptor antagonistic activity at concentrations of 10 and 30 uM on the isolated guinea pig right atrium.; format: functional, tissue-based; settings: Cardiac atrium
# Sequence of Beta-1 adrenergic receptor (Cavia porcellus) (B0FL73 1-467): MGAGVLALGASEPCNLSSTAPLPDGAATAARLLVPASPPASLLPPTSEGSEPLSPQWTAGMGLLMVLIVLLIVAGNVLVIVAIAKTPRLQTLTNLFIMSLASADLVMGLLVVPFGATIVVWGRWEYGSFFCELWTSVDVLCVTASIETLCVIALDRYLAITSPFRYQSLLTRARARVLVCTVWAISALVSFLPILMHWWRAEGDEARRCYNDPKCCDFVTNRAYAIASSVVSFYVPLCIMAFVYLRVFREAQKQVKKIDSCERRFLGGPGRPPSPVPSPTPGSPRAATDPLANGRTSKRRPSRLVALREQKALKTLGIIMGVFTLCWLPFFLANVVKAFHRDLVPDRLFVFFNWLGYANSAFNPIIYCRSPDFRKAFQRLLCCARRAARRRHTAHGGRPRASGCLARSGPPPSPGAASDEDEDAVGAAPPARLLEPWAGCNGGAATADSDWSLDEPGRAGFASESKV
# In short: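 Spontaneously beating guinea pig right atrium, isometric recording of chronotropic response. Cumulative isoprenaline (0.1-30 nM) curves as reference agonist. Incubation handled as in the H2 protocol. pK_B = -log[antagonist] + log(concentration ratio - 1).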
# [17] = biological target: Histamine H1 receptor (Cavia porcellus) (UniProt P31389); experiment: Histamine H1 receptor antagonistic activity at concentrations of 3 and 10 uM on the isolated guinea pig iluem.; format: functional; in short: as §1
# [18] = biological target: Histamine H2 receptor (Cavia porcellus) (UniProt P47747); experiment: Histamine H2 receptor antagonistic activity on the isolated guinea pig right atrium determined by Schild plot.; format: functional, tissue-based; settings: Cardiac atrium
# [19] = biological target: Histamine H2 receptor (Cavia porcellus) (UniProt P47747); experiment: Histamine H2 receptor antagonistic activity at concentrations of 0.3,1 and 3 uM on the isolated guinea pig right atrium.; format: functional, tissue-based; settings: Cardiac atrium
# [20] = biological target: Muscarinic acetylcholine receptor M3 (Cavia porcellus) (UniProt Q8VH26); experiment: muscarinic acetylcholine receptor M3 antagonistic activity at concentrations of 3 and 10 uM on the isolated guinea pig iluem.; format: functional
# In short: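 Guinea pig proximal ileum, isotonic recording under a 10 mN load in gassed Tyrode's solution. Cumulative carbachol (3-300 nM) curves as reference agonist. Antagonist incubated 10 min. pK_B calculated from concentration ratio, or pA2 by Schild plot.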
# [21] = biological target: Histamine H2 receptor (Cavia porcellus) (UniProt P47747); settings: Cardiac atrium, 10 uM
# Sequence of Histamine H2 receptor (Cavia porcellus) (P47747 whole entry): as the sequence (P47747 whole entry) above
SMILES,Relative potency [1] [%],pKB [3],Relative potency [6] [%],further results
CC(C)(C)OC(=O)Nc1ccc(C(=O)NCC/N=C(\NC#N)NCCCOc2cccc(CN3CCCCC3)c2)cc1,295,,,pKB [2]: 6.87
O=C(NCCCOc1cccc(CN2CCCCC2)c1)NCCNC(=O)c1ccccc1,50,6.1,,
N#CN/C(=N\CCNC(=O)c1ccccc1)NCCCCOc1cccc(CN2CCCCC2)c1,1862,7.67,,
N#CN/C(=N\CCCCCNC(=O)c1ccccc1)NCCCOc1cccc(CN2CCCCC2)c1,151,6.58,,
N#CN=C(NCCCOc1cccc(CN2CCCCC2)c1)NCCNC(=O)c1cccc(I)c1,,,,Kb [4]: 2.24 µM; Ki [5]: 0.00263 µM
N#CN/C(=N\CCCNC(=O)CCc1ccccc1)NCCCOc1cccc(CN2CCCCC2)c1,47,6.07,,
N#CN/C(=N\CCCCNC(=O)c1ccccc1)NCCCOc1cccc(CN2CCCCC2)c1,257,6.81,,
N#CN/C(=N\CCCNc1ccccc1[N+](=O)[O-])NCCCCOc1cccc(CN2CCCCC2)c1,,7.85,2820,
N#CN/C(=N\CCOC(=O)c1ccccc1)NCCCOc1cccc(CN2CCCCC2)c1,1738,7.64,,
N#CN/C(=N\CCNC(=O)c1ccncc1)NCCCOc1cccc(CN2CCCCC2)c1,309,6.89,,
N#CN/C(=N\CCNC(=O)c1ccc(N=[N+]=[N-])cc1)NCCCOc1cccc(CN2CCCCC2)c1,,7.9,3160,
N#CN=C(NCCCOc1cccc(CN2CCCCC2)c1)NCCNC(=O)c1ccc(N)c(I)c1,,,,Ki [7]: 0.000708 µM; Kb [8]: 0.0275 µM
N#CN/C(=N\CCNC(=O)c1ccc(N=[N+]=[N-])cc1)NCCCCOc1cccc(CN2CCCCC2)c1,,,1380,pKB [9]: 7.54
N#CN/C(=N\CCCNC(=O)c1ccccc1)NCCCOc1cccc(CN2CCCCC2)c1,550,,,pKB [9]: 7.14
N#CN/C(=N\CCCNC(=O)c1ccc(N=[N+]=[N-])cc1)NCCCOc1cccc(CN2CCCCC2)c1,,6.36,91,
N#CN/C(=N\CCNC(=O)c1ccc(N)cc1)NCCCCOc1cccc(CN2CCCCC2)c1,589,,,pKB [9]: 7.17
N#CN/C(=N\CCNC(=O)c1cc(I)c(N)c(I)c1)NCCCCOc1cccc(CN2CCCCC2)c1,,,2880,pKB [2]: 7.86
CNC(=C[N+](=O)[O-])NCCSCc1ccc(CN(C)C)o1 [RANITIDINE],,7.2,631,Ki [7]: 0.0537 µM
N#CN/C(=N\CCCNc1ccccc1[N+](=O)[O-])NCCCOc1cccc(CN2CCCCC2)c1,,,1320,pKB [10]: 7.52
N#CN/C(=N\CCNC(=O)c1cccc(N)c1)NCCCOc1cccc(CN2CCCCC2)c1,776,,,pKB [2]: 7.29
N#CN/C(=N\CCNC(=O)c1ccccc1[N+](=O)[O-])NCCCCOc1cccc(CN2CCCCC2)c1,1318,7.52,,
N#CN/C(=N\CCCCNC(=O)c1ccc(N)cc1)NCCCOc1cccc(CN2CCCCC2)c1,81,6.31,,
N#CN/C(=N\CCNC(=O)c1cccc(I)c1)NCCCCOc1cccc(CN2CCCCC2)c1,,6.56,,Ki [5]: 0.00525 µM; Relative potency [11]: 145%; pKB [12]: 5.59; pKB [13]: 6.15
N#CN=C(NCCCOc1cccc(CN2CCCCC2)c1)NCCNC(=O)c1ccc(N=[N+]=[N-])c(I)c1,,,,Kb [8]: 0.155 µM
N#CN/C(=N\CCCCCCNC(=O)c1ccccc1)NCCCOc1cccc(CN2CCCCC2)c1,158,6.6,,

SMILES,Relative potency [1] [%],pKB [3],Relative potency [6] [%],further results
N#CN/C(=N\CCCOc1cccc(CN2CCCCC2)c1)NCC(O)CNC(=O)c1ccccc1 (stereo not given),813,,,pKB [2]: 7.31
N#CN/C(=N\CCCNC(=O)c1ccc(N=[N+]=[N-])cc1)NCCCCOc1cccc(CN2CCCCC2)c1,,,170,pKB [9]: 6.63
N#CN/C(=N\CCCNc1ccc(N=[N+]=[N-])cc1[N+](=O)[O-])NCCCCOc1cccc(CN2CCCCC2)c1,,6.56,145,
C/N=C(/NC#N)NCCSCc1csc(NC(=N)N)n1,,7.8,,
N#CN/C(=N\CCNC(=O)c1ccc(N)c(I)c1)NCCCCOc1cccc(CN2CCCCC2)c1,,,891,pKB [9]: 7.35
N#CN/C(=N\CCNc1ccc(N=[N+]=[N-])cc1[N+](=O)[O-])NCCCCOc1cccc(CN2CCCCC2)c1,,,1180,pKB [9]: 7.47
CC(C)(C)OC(=O)Nc1ccc(CC(=O)NCC/N=C(\NC#N)NCCCCOc2cccc(CN3CCCCC3)c2)cc1,44,6.04,,
N#CN/C(=N\CCCOc1cccc(CN2CCCCC2)c1)NCC(O)CNc1ccccc1[N+](=O)[O-] (stereo not given),,,871,pKB [10]: 7.34
N#CN/C(=N\CCNS(=O)(=O)c1ccccc1)NCCCCOc1cccc(CN2CCCCC2)c1,759,7.28,,
CN/C(=N\CCSCc1nc[nH]c1C)NC#N,,6.4,,
N#CN/C(=N\CCNC(=O)c1ccc(N=[N+]=[N-])c(I)c1)NCCCOc1cccc(CN2CCCCC2)c1,,,257,pKB [14]: 6.05; pKB [15]: 6.17; pKB [16]: 5.12; pKB [17]: 5.62; Slope [18]: 1.2; pKB [19]: 6.98; pKB [20]: 5.48
Nc1ccc(C(=O)NCCCOc2cccc(CN3CCCCC3)c2)cc1,263,6.82,,
N#CN/C(=N\CCNC(=O)CCc1ccccc1)NCCCOc1cccc(CN2CCCCC2)c1,74,6.27,,
Cc1ccc(S(=O)(=O)NCC/N=C(\NC#N)NCCCCOc2cccc(CN3CCCCC3)c2)cc1,776,7.29,,
N#CN/C(=N\CCNC(=O)CCCc1ccccc1)NCCCOc1cccc(CN2CCCCC2)c1,112,6.45,,
N#CN/C(=N\CCNC(=O)c1ccccc1)NCCCOc1cccc(CN2CCCCC2)c1,2630,,,pKB [9]: 7.82
Cc1ccc(S(=O)(=O)NCC/N=C(\NC#N)NCCCOc2cccc(CN3CCCCC3)c2)cc1,54,6.13,,
N#CN/C(=N\CCCNc1ccc(N=[N+]=[N-])cc1[N+](=O)[O-])NCCCOc1cccc(CN2CCCCC2)c1,,,245,pKB [9]: 6.79
N#CN/C(=N\CCNS(=O)(=O)c1ccccc1)NCCCOc1cccc(CN2CCCCC2)c1,186,,,pKB [2]: 6.67
N#CN/C(=N\CCCNC(=O)c1ccccc1)NCCCCOc1cccc(CN2CCCCC2)c1,158,6.6,,
Nc1ccc(C(=O)NCCNC(=O)NCCCOc2cccc(CN3CCCCC3)c2)cc1,676,7.23,,
N#CN/C(=N\CCN)NCCCOc1cccc(CN2CCCCC2)c1,36,,,pKB [21]: 5.95
N#CN/C(=N\CCNC(=O)Cc1ccccc1)NCCCOc1cccc(CN2CCCCC2)c1,339,6.93,,
N#CN/C(=N\CCNc1ccc(N=[N+]=[N-])cc1[N+](=O)[O-])NCCCOc1cccc(CN2CCCCC2)c1,,7.39,977,
